Rows were chosen to be rich in hits. Some 5.7% of all compounds tested hit in one or more screens of this group.
Mdm2 MdmX PPI = human Mdm2/MdmX binding inhibition | O15151+Q00987 | SaOS-2 split-luciferase Mdm2/MdmX complementation, luminescence | inhibition, % at 8 µM | 3% of 330,000 active;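 active = inhibition of at least 50% at 8 µM in the primary screen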
Target sequence (O15151 whole entry, looked up): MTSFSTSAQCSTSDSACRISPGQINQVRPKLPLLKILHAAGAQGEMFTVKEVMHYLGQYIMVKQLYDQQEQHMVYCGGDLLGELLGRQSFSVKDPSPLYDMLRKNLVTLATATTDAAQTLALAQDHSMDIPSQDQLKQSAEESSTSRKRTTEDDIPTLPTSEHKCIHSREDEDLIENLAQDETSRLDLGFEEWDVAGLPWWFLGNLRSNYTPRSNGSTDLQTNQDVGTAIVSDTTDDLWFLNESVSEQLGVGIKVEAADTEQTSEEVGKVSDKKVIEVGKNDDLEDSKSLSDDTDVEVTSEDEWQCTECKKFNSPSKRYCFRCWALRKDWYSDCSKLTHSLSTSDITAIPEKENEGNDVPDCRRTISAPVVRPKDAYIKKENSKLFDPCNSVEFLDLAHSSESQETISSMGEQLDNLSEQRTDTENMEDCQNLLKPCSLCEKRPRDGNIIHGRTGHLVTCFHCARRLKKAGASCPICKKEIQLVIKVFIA
Target sequence (Q00987 whole entry, looked up): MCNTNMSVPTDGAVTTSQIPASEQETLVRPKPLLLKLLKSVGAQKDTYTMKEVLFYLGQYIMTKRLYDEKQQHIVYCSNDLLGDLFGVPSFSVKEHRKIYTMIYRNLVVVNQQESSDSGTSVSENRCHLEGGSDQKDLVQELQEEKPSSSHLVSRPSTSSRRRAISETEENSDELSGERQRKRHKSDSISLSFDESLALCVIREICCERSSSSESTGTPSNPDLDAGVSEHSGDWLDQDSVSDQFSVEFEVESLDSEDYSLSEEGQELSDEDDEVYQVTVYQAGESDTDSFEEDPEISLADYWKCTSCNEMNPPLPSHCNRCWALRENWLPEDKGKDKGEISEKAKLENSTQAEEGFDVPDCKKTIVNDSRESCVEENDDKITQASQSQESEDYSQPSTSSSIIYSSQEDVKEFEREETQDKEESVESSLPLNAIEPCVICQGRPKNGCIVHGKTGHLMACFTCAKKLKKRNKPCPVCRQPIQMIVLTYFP
SKKanGAS inh = inhibitors of SKKanGAS S. pyogenes growth in kanamycin (SK-promoter or general growth effect); 1.3% of 300,000 active; inhibition, % at 7.5 µM; AID 1662; BacTiter-Glo, 6 h;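 active = mean replicate score, as percent of positive control median, at least 50; inconclusive = mean below 50 but one replicate at or above 50; inactive = mean and every replicate below 50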;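 note: strain carries kanamycin resistance gene driven by streptokinase promoter and grows in 40 µg/ml kanamycin; loss of luminescence reflects streptokinase promoter inhibition or plain growth inhibition; 0% = median of DMSO wells and 100% = positive control at its reference dose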
Calb FLC = C. albicans growth modulation with fluconazole; C. albicans CaCi-2 (fluconazole-resistant clinical isolate) + fluconazole, Alamar Blue growth, 48 h; growth inhibition, % (concentration not given with the values); 0.57% of 300,000 active;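 active = growth inhibition above about 58% in most replicates, limit read from the data, passing the limit was not always enough; inconclusive = exactly half the replicates above a set limit; inactive = most replicates below a set limit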;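 note: all wells also contain fluconazole at 8 µg/ml as a sub-toxic cotreatment; 0% = median of DMSO wells and 100% = median of geldanamycin control wells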
CSC inhib = cancer stem cell inhibition; cancer stem cell-like cells viability, luminescence; inhibition, % at 7.5 µM; 1.1% of 300,000 active; AID 2717; in the data active = inhibition above about 75%; inconclusive = no clear call, values can overlap the other calls; tested in HMLE shEcad cells
T cruzi inh = T. cruzi replication inhibition; T. cruzi beta-gal in NIH3T3, luminescence, 90 h; inhibition, % (no concentration beside the values); 1.4% of 300,000 active; AID 1885;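 active = mean inhibition across valid replicates above about 55%, limit read from the data; inconclusive = mean below that limit but half or more replicates reach it; inactive = mean below it, under half of replicates reach it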;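 note: signal also drops with host cell toxicity which is not excluded here; 0% = plate median of DMSO wells and 100% = zero luminescence signal; higher percent means less beta-gal luminescence so fewer parasites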
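System: NIH/3T3 fibroblasts plus reporter T. cruzi. Medium: DMEM plus 2% FBS. Probe or stimulus: 5000 reporter trypomastigotes per well. Compound: single 50 nL compound addition per well in DMSO. Incubation: co-culture of at least 90 h after 3 h attachment. Detection: GalScreen β-gal luminescence, detergent lysis, 60 min. Evaluation: parasite load inhibition, %.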
Beta apoptosis = blocks beta cell apoptosis | INS-1E cytokine-induced death, ATP luminescence, 48 h; percent of positive-control rescue, neutral wells zero | protection from apoptosis, % (no concentration beside the values) | 0.8% of 300,000 active | AID 435005;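 active = Every replicate reaches about 75%, or at least half do and their mean reaches it too, limit read from the data; inconclusive = At least half of replicates reach the limit but their mean does not; inactive = Under half of replicates reach the limit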;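 note: 0% = cytokine-treated negative control wells and 100% = positive control rescue; higher means more ATP so stronger rescue from cytokine killing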
An asterisk follows results filed as active.

How did O=C1c2cccc3c([N+](=O)[O-])ccc(c23)C(=O)N1O do in these assays?
Mdm2 MdmX PPI: 7; SKKanGAS inh: 79*; Calb FLC: -3; CSC inhib: 29; T cruzi inh: 2; Beta apoptosis: 43

Results for CCC1CCc2sc(C(=O)NC3CCN(Cc4ccccc4)CC3)cc2C1 (configuration not stated) ?
Mdm2 MdmX PPI: 37; SKKanGAS inh: -13; Calb FLC: -5; CSC inhib: 34; T cruzi inh: 60*; Beta apoptosis: 4

What do the screens show for `Cc1cc(Cn2ccnc2)c(C)c([N+](=O)[O-])c1Cn1ccnc1`?
Mdm2 MdmX PPI: 4; SKKanGAS inh: 2; Calb FLC: -1; CSC inhib: 17; T cruzi inh: 60*; Beta apoptosis: -1

What do the screens show for `c1ccc(Cn2nnnc2C(c2cccnc2)N2CCN(c3ccccc3)CC2)cc1` (configuration not stated)?
Mdm2 MdmX PPI: -4; SKKanGAS inh: -1; Calb FLC: -16; CSC inhib: 7; T cruzi inh: 81*; Beta apoptosis: -5

Results for O=C(Nc1ccccc1N1CCCC1)c1ccc([N+](=O)[O-])cc1Cl ?
Mdm2 MdmX PPI: -2; SKKanGAS inh: -14; Calb FLC: 9; CSC inhib: 4; T cruzi inh: 56*; Beta apoptosis: 0

What do the screens show for `CC(=O)c1cccc(NS(=O)(=O)c2ccc(N/C=C\C(=O)c3ccc(F)cc3)cc2)c1`?
Mdm2 MdmX PPI: 7; SKKanGAS inh: 36; Calb FLC: -35; CSC inhib: 20; T cruzi inh: 13; Beta apoptosis: 98*

How did Cc1ccc(-c2csc3ncnc(-n4cnc5ccccc54)c23)cc1 do in these assays?
Mdm2 MdmX PPI: 40; SKKanGAS inh: 3; Calb FLC: 1; CSC inhib: 77*; T cruzi inh: -29; Beta apoptosis: -2

Results for Cc1ccc(C(=O)N2CCC(n3nccc3NC(=O)C3CCOC3)CC2)cc1 (configuration not stated) ?
Mdm2 MdmX PPI: 11; SKKanGAS inh: -2; Calb FLC: -4; CSC inhib: -3; T cruzi inh: 4; Beta apoptosis: 1

Results for COc1ccc(-n2nnnc2CNC(=O)C(=O)c2c[nH]c3ccccc23)cc1 ?
Mdm2 MdmX PPI: -3; SKKanGAS inh: -4; Calb FLC: 7; CSC inhib: -2; T cruzi inh: 0

What do the screens show for `Oc1ccc(Nc2nc(-c3ccccc3)nc3ccccc23)cc1`?
Mdm2 MdmX PPI: 34; SKKanGAS inh: -5; Calb FLC: -15; CSC inhib: 19; T cruzi inh: -1; Beta apoptosis: 5

What do the screens show for `O=C(c1cccc(S(=O)(=O)N2CCN(c3ccccc3)CC2)c1)N1CCN(c2ccccc2O)CC1`?
Mdm2 MdmX PPI: 30; SKKanGAS inh: 35; Calb FLC: 2; CSC inhib: -3; T cruzi inh: 11; Beta apoptosis: 2

What do the screens show for `O=S(=O)(Nc1nc2ccccc2nc1-[n+]1cccc(N=C([O-])c2ccccc2Cl)c1)c1ccccc1`?
Mdm2 MdmX PPI: 31; SKKanGAS inh: 6; Calb FLC: 3; CSC inhib: -9; T cruzi inh: -13; Beta apoptosis: -6

How did COc1ccc(C)cc1NC(=O)CCNS(=O)(=O)c1ccc2c(c1)CCC(=O)N2 do in these assays?
Mdm2 MdmX PPI: 0; SKKanGAS inh: 0; Calb FLC: -3; CSC inhib: 2; T cruzi inh: -1; Beta apoptosis: -5

Results for COc1ccc(NC(=O)CSc2nnc(CN3CCOCC3)n2C)cc1Cl ?
Mdm2 MdmX PPI: -9; SKKanGAS inh: 2; Calb FLC: 12; CSC inhib: 12; T cruzi inh: -14; Beta apoptosis: -4

How did O=C(c1ccccc1)c1ccc2nc(-c3ccc(NC(=O)c4ccccc4Br)cc3)[nH]c2c1 do in these assays?
Mdm2 MdmX PPI: 29; SKKanGAS inh: 28; Calb FLC: 76*; T cruzi inh: 60*

What do the screens show for `COc1ccc(/C=C/C(=O)c2ccccc2)cc1COc1ccc(F)cc1`?
Mdm2 MdmX PPI: 9; SKKanGAS inh: 1; Calb FLC: -5; CSC inhib: 29; T cruzi inh: 3; Beta apoptosis: 3

How did COc1cccc(N2C(=NC(=O)c3ccccc3)SC3CS(=O)(=O)CC32)c1 (configuration not stated) do in these assays?
Mdm2 MdmX PPI: -7; SKKanGAS inh: 7; Calb FLC: -2; CSC inhib: -8; T cruzi inh: 6; Beta apoptosis: -9

How did O=C(Nc1ccccc1C(=O)O)c1cccc(NC(=O)c2ccc(Br)o2)c1 do in these assays?
Mdm2 MdmX PPI: 0; SKKanGAS inh: 83*; Calb FLC: 23; CSC inhib: 11; T cruzi inh: -5; Beta apoptosis: -1

Results for Cc1ccc2c(c1)C(=O)C(=O)N2Cc1ccc(F)cc1 ?
Mdm2 MdmX PPI: 34; CSC inhib: 17; Beta apoptosis: 0

Results for COc1ccc2c(c1)C1C=CCC1C(c1cc3c(cc1Br)OCO3)N2 (configuration not stated) ?
Mdm2 MdmX PPI: 47; SKKanGAS inh: 3; Calb FLC: inconclusive; CSC inhib: 60; T cruzi inh: -2; Beta apoptosis: -5

Results for NC(=O)c1ccccc1N ?
Mdm2 MdmX PPI: 22; SKKanGAS inh: 0; Calb FLC: 3; CSC inhib: 0; T cruzi inh: -11; Beta apoptosis: 1

What do the screens show for `O=C(NNc1ccc(Cl)cc1)c1c(F)cccc1Cl`?
Mdm2 MdmX PPI: -12; SKKanGAS inh: -12; Calb FLC: 83*; CSC inhib: 19; Beta apoptosis: -6

How did CCOC(=O)c1c(C)[nH]c(C)c1S(=O)(=O)NCc1ccccc1OCC do in these assays?
Mdm2 MdmX PPI: 9; SKKanGAS inh: -2; Calb FLC: 22; CSC inhib: -6; T cruzi inh: 9; Beta apoptosis: -5

What do the screens show for `CC(C)C[C@H](NC(=O)N1CC(=O)Nc2ccccc21)C(=O)N[C@H](C(=O)O)c1ccccc1`?
SKKanGAS inh: 63*; Calb FLC: 1; CSC inhib: -10; T cruzi inh: -20; Beta apoptosis: 2

What do the screens show for `COC(=O)[C@H](Cc1ccccc1)N(Cc1ccccc1)S(=O)(=O)N(Cc1ccccc1)[C@@H](Cc1ccccc1)C(=O)OC`?
Mdm2 MdmX PPI: 40; CSC inhib: -1; Beta apoptosis: 119*

How did O=C(N/N=C\c1cc(Cl)ccc1O)c1ccc(S(=O)(=O)N2CCCCC2)cc1 do in these assays?
Mdm2 MdmX PPI: 32; SKKanGAS inh: 121*; Calb FLC: 92*; CSC inhib: -4; T cruzi inh: 51; Beta apoptosis: 97*

Results for CC(=O)N1CCC2(CC1)NC(=O)N(c1ccccc1)N2 ?
Mdm2 MdmX PPI: -1; SKKanGAS inh: 12; Calb FLC: 7; CSC inhib: 5; T cruzi inh: -11; Beta apoptosis: -3
